Consider four molecules from ChEMBL document CHEMBL3576870, “Monanchosterols A and B, bioactive bicyclo[4.3.1]steroids from a Korean sponge Monanchora sp” (J Nat Prod, 2015).

The subject of series [1] is RAW264.7. Description: Cytotoxicity against mouse RAW264.7 cells. The class given is cell-based. Particulars: for Activity: mouse, raw264.7.
The test system of series [2] is RAW264.7. Kind of series: Antiinflammatory activity in mouse RAW264.7 cells assessed as inhibition of LPS-stimulated IL-6 mRNA expression at 10 uM after 24 hrs by RT-qPCR analysis relative to control. Particulars: RAW264.7, 24 h. The class given is functional. Put shortly: (§1)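 RAW 264.7 cells grown in DMEM with 10% heat-inactivated FBS and 1% penicillin-streptomycin at 37 °C, 5% CO2. Plated at 3 × 10^5 cells/mL in six-well plates, left 24 h. Then given 0.1 μg/mL LPS with or without test compound (0.1–100 μM) for 24 h. mRNA quantified by RT-qPCR after RNA extraction, normalized to 18s mRNA and expressed as ratio to DMSO. SB203580 (10 μM) served as reference. Mean ± SD of three independent experiments.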

Series [3] deals with RAW264.7. Kind of series: Antiinflammatory activity in mouse RAW264.7 cells assessed as inhibition of LPS-stimulated IL-6 mRNA expression after 24 hrs by RT-qPCR analysis. It counts as functional, cell-based. As to conditions: for IC50: RAW264.7, 24 h. The procedure, abridged:
as §1
(In general: Quantitative PCR measures a nucleic acid by following its amplification.)

The subject of series [4] is RAW264.7. Kind of series: Antiinflammatory activity in mouse RAW264.7 cells assessed as inhibition of LPS-stimulated TNF-alpha mRNA expression at 0.1 to 100 uM after 24 hrs by RT-qPCR analysis. The class given is functional, cell-based. Put shortly: as §1
Series [5] relates to RAW264.7. Description: Antiinflammatory activity in mouse RAW264.7 cells assessed as inhibition of LPS-stimulated COX-2 mRNA expression at 0.1 to 100 uM after 24 hrs by RT-qPCR analysis. It counts as functional, cell-based. The procedure, abridged:
as §1

SMILES strings stand for the structures. Activity calls are given as the source filed them. The calls are words filed in the database; no cut-off is given here.

Usually inhibition stands for the change of the read-out against control, counted positive when it falls. One may read the IC50 as the concentration needed to halve the response being measured.

Consider `CC(=O)O[C@H]1CC[C@@]2(C)C(=O)[C@@H]1[C@H](O)C=C1[C@@H]3CC[C@H]([C@H](C)CCC=C(C)C)[C@@]3(C)CC[C@@H]12`, for which the Activity result with RAW264.7 [1] was “Non-toxic”. For the same molecule, the inhibition at 10 µM in the series with RAW264.7 [2] worked out at 69%. Besides, in the series with RAW264.7 [3], the inhibition result was “Dose-dependent effect” and the IC50 is 5 µM. The inhibition entry in the series with RAW264.7 [4] was “inactive”. Also, in the series on RAW264.7 [5], the inhibition entry is “inactive”.
For `CC(C)=CCC[C@@H](C)[C@H]1CC[C@H]2C3=C[C@@H](O)[C@H]4C(=O)[C@](C)(CC[C@@H]4O)[C@H]3CC[C@]12C`, the half-inhibitory concentration (IC50) in the series on RAW264.7 [1] (Mus musculus, RAW264.7) is 65 µM.
Turning to `C[S+]([O-])c1ccc(-c2nc(-c3ccc(F)cc3)c(-c3ccncc3)[nH]2)cc1` (centres undefined) [SB-203580], the inhibition at 10 µM in the series with RAW264.7 [2] was determined as 53%.
For the molecule `C=C(CC[C@@H](C)[C@H]1[C@H](O)C[C@H]2[C@@H]3CC=C4C[C@@H](O)CC[C@]4(C)[C@H]3CC[C@]12C)C(C)C`, the Activity entry with RAW264.7 [1] was “Non-toxic”. The inhibition at 10 µM with RAW264.7 [2] was found to be 67%. In addition, the inhibition result with RAW264.7 [3] is “Dose-dependent effect”. In the series on RAW264.7 [3], the IC50 was 5.2 µM. Besides, the inhibition result with RAW264.7 [4] and in the series on RAW264.7 [5] was “inactive” throughout.
